Screens from PubChem.
GSTO1 inh = counter-screen for RBBP9 inhibitors: inhibitors of human GSTO1; inhibition, % at 5.96 µM; recombinant GSTO1, activity-based probe fluorescence polarization; P78417; AID 1974; 1.1% of 300,000 active;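 active means inhibition above the campaign mean inhibition plus 3 SD, cut at about 35% in these data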;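 further: 0% = GSTO1-1 with DMSO and 100% = wells lacking GSTO1-1 enzyme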
Target sequence (P78417 whole entry, looked up): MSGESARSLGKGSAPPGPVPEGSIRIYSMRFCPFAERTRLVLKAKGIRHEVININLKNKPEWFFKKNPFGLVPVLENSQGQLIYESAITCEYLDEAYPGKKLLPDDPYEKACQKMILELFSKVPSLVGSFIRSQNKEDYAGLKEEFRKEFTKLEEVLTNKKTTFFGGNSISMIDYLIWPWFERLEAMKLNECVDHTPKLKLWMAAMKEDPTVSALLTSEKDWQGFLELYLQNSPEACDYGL
Apaf-1 inh = blocks human Apaf-1 apoptosome activity. O14727. reconstituted apoptosome caspase-3 activity, DEVD-Rh110 fluorescence. inhibition, % at 20 µM. 0.71% of 330,000 active; active means inhibition of at least 40% at 20 µM;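 further: plate controls were DMSO wells for no effect and DEVD-CHO caspase inhibitor wells for full effect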
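Assay system: Apoptosome proteins | Medium: pH 7.5 Hepes buffer with CHAPS, BSA, DTT | Also added: Cytochrome c and DEVD-Rh110 substrate | Times: 30 min plus 50 min, RT | Detection: Rhodamine 110 fluorescence at Ex 480/Em 540 nm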
PAD4 inh = blocks human protein arginine deiminase 4; 0.41% of 330,000 active; Q9UM07; inhibition, % at 6.36 µM; recombinant PAD4, RCA probe fluorescence polarization;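 active means percent inhibition above a cutoff equal to the mean of all tested compounds plus 3 SD, cut at about 15% in these data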;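 further: 0% = PAD4 with RCA probe and DMSO and 100% = probe without PAD4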
GASC-1 inh = blocks human GASC-1 demethylase activity | Q9H3R0 | GST-JMJD2C(1-420) H3K9me3 demethylation, DELFIA europium | inhibition, % at 2.35 µM | 0.069% of 330,000 active | AID 2099;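 active means more than half of a compound's replicate wells show inhibition beyond 50%, single wells judged on their own value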;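 further: signal counts dimethyl H3K9 product captured on neutravidin plate; 0% = median of DMSO wells and 100% = 0.3 times that DMSO median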
TDP2 absorb = blocks human TDP2 phosphodiesterase activity; recombinant TDP2, T5PNP hydrolysis, p-nitrophenol absorbance 415 nm; inhibition, % at 12.8 µM; 0.34% of 370,000 active; AID 720702;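 active means inhibition above the mean of all tested compounds plus 3 SD, set per campaign, cut at about 25% in these data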;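 further: 0% = DMSO with enzyme and 100% = buffer with substrate but no TDP2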
Target sequence (O95551 whole entry, looked up): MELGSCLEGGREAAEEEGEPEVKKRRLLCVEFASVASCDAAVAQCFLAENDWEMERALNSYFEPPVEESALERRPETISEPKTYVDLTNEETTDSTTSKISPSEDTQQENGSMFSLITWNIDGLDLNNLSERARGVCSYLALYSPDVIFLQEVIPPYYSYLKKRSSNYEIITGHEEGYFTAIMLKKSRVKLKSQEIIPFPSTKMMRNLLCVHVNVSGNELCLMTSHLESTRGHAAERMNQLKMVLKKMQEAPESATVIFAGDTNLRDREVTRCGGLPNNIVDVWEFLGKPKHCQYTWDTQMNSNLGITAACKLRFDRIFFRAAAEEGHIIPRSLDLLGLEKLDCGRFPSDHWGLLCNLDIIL
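System – recombinant human TDP2 · Amount – 120 nM TDP2 per well · Buffer or medium – Mg2+-containing Tris-HCl buffer, pH 7.5 · Reagent – T5PNP substrate, 5 mM · Dosing – 12.8 µM single point, 1% DMSO · Incubation – 2 h at 37 °C · Measured by – epi absorbance · Read-out basis – percent inhibition · Benchmarks – high control without enzyme, low control DMSO plus TDP2 · Repeats – singlicate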
SUMO HTRF inh = inhibitors of human SUMOylation (UBC9); P63279; HTRF SUMOylation assay, SAE1/SAE2 + UBC9, in vitro; inhibition, % at 35 µM; 0.36% of 290,000 active; AID 2006; in the data active means inhibition above about 50%, passing the limit was not always enough
Target sequence (P63279 whole entry, looked up): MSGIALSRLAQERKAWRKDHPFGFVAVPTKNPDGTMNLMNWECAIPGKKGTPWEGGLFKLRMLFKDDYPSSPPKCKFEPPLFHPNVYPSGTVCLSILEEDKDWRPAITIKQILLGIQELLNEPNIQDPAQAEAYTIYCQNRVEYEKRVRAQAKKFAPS
Apaf-1 inh conf = confirmation of Apaf-1 inhibitors. shares compounds with Apaf-1 inh. reconstituted apoptosome, caspase-3 DEVD-Rh110 fluorescence. inhibition, % at 20 µM. 25% of 1,800 active. AID 504614;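 active means mean inhibition of at least 40% at 20 µM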;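 further: plate controls were DMSO wells for no effect and DEVD-CHO caspase inhibitor control wells for full effect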
Rh110 interf inh = Rh110 signal interference in Apaf-1 inhibitor counter-screen. shares compounds with Apaf-1 inh. AID 504615. activation (fluorescence interference), % at 20 µM. Rh110 fluorescence interference, quenched caspase reaction. 1,800 tested, under 10 active;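 active means signal rise of 40% or more at 20 µM, treated as a fluorescence artifact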
Fluor interf inh = shows fluorescence interference in the Apaf-1 inhibitor assay format; AID 588538; fluorescence interference counterscreen, Apaf-1 assay format; 460 tested, under 10 active; IC50, µM; shares compounds with Apaf-1 inh; call rule not given here
* marks the source's active call; other numbers are inactive results; · = not tested or not shown. Most compounds without a hit are left out; they make up all but 1.6% or so of the library.

SMILES	GSTO1 inh	Apaf-1 inh	PAD4 inh	GASC-1 inh	TDP2 absorb	SUMO HTRF inh	Apaf-1 inh conf	Rh110 interf inh	others
CN1CCN(c2cc3c(c4c2[nH]c2ccccc24)C(=O)CC(C)(C)C3)CC1	-7.5	50.4*	0.8	7.0	-6.7	14.1	5.0	-2.5
O=C(Nc1nnc(-c2cccnc2)s1)c1cnc2ccccc2c1	·	·	·	·	3.9	·	·	·
Cc1cc(C)cc(NC(=S)Nc2cccc3cnccc23)c1	·	97.6*	·	·	8.6	94.1	16.9	-1.2
Cn1c(-c2sc(=S)n(-c3ccccc3)c2N)nc2ccccc21	-0.3	2.8	-2.6	-6.3	-3.8	7.1	·	·
O=C1c2[nH]nc(-c3ccccc3O)c2C(c2cccc(Cl)c2)N1Cc1ccco1 (stereo not drawn)	-16.3	42.0*	-1.5	-2.0	-5.7	-8.8	33.7	3.7
CCCCCCOc1ccc(/C(C)=N/NC2=NCCN2)cc1[N+](=O)[O-]	-5.2	53.8*	0.4	3.1	2.2	7.8	44.5*	11.0	Fluor interf inh=>100
CCC(=O)NC(c1cccs1)c1cc([N+](=O)[O-])c2cccnc2c1O (stereo not drawn)	-2.4	29.5	0.2	-34.8	-1.5	-9.2	·	·
O=C(CSc1nnc(SCc2cccc3ccccc23)s1)c1ccc(F)cc1	·	·	·	·	1.0	·	·	·
COc1ccc(-c2oc3ncnc(NCCN4CCOCC4)c3c2-c2ccc(OC)cc2)cc1	0.8	42.1*	-2.8	-0.9	·	7.0	24.8	14.6
COc1ccc(C(CNC(=O)c2cccn2C)N2CCOCC2)cc1 (stereo not drawn)	·	47.1*	1.9	7.0	-11.4	·	35.5	-3.0
CC(=O)CC[C@@H]1CC[C@]2(CCCN(S(=O)(=O)C3CCCCC3)C2)O1	·	·	·	·	1.5	·	·	·
CC[C@@H](C)[C@@H]1CN([C@@H](CN2CCC[C@H]2CN2C(N)=NC[C@@H]2Cc2ccccc2)C(C)C)C(=N)N1CCCC1CCCC1	·	63.1*	-1.1	-53.0	·	·	13.3	10.8
Cc1[nH]n(-c2ccccc2)c(=O)c1/C=N\NC(=O)C1COc2ccccc2O1 (stereo not drawn)	4.6	53.9*	-12.7	9.9	-5.6	-25.9	64.8*	-6.0	Fluor interf inh=>100
CCN1CCN(Cc2ccc(NC(=O)c3cc(NC(=O)C4=NN(c5ccccc5)C(=O)C4)cc(OC)c3)cc2C(F)(F)F)CC1	-5.4	50.6*	-3.1	4.6	10.6	11.7	20.6	11.6
CC(C)CNC(=O)Nc1ccccc1F	1.5	-2.4	-0.5	5.7	5.5	3.2	·	·
Cc1ccc(N2C(=O)CCSC23C(=O)Nc2ccccc23)cc1 (stereo not drawn)	-13.4	-0.5	2.1	-5.0	-1.4	7.0	·	·
CCn1c(SCC(=O)Nc2ccc(C(C)C)cc2)nnc1-c1ccc(C(C)(C)C)cc1	·	·	·	·	-8.6	·	·	·
CCOc1ccc(-n2nc3ccc(N)cc3n2)cc1	·	84.5*	·	5.2	19.0	37.4	24.2	2.3
Oc1ccc(/C=N/Nc2ccnc3cc(Cl)ccc23)c(O)c1O	26.3	23.1	2.5	12.5	0.0	3.9	·	·
O=c1c2cc([N+](=O)[O-])cc([N+](=O)[O-])c2[nH]n1-c1ccccc1	10.6	8.5	-3.6	-0.9	-17.9	-44.8	·	·
CC(C)(C)c1ccc(C(=O)Nc2cc(Cl)ccc2-c2nn[nH]n2)cc1	·	·	·	·	-0.9	·	·	·
NS(=O)(=O)c1ccc(NCc2c(F)cccc2Cl)cc1	·	·	·	14.3	14.6	9.4	·	·
CCCCCCCCCCOC(=O)Cn1c(COc2ccccc2)[n+](C)c2ccccc21	-2.2	73.1*	2.6	-2.6	-16.0	20.2	72.2*	25.3	Fluor interf inh=>100
Cc1nc(-c2ccc(F)cc2)c(CC(=O)N2CCN(S(=O)(=O)c3ccccc3Br)CC2)s1	1.5	40.0	-2.3	-2.6	-2.7	-1.2	39.7	-5.2
C/C=N/NC(=O)c1cc(Br)ccc1O	-5.4	57.1*	-6.8	36.4	6.0	-3.5	3.4	9.1
SMILES	GSTO1 inh	Apaf-1 inh	PAD4 inh	GASC-1 inh	TDP2 absorb	SUMO HTRF inh	Apaf-1 inh conf	Rh110 interf inh	others
CC1(C)Cc2cccc(OCC(=O)N3CCN(c4cccc(C(F)(F)F)c4)CC3)c2O1	9.1	44.6*	0.4	9.0	-8.6	·	44.9*	9.4	Fluor interf inh=>100
C[C@@H]1[C@@H](c2ccccc2)c2cc3ccccc3nc2-c2nc3ccccc3cc2[C@@H]1C(=O)N1CCCC1	·	·	·	·	-8.0	·	·	·
COc1cc2c(cc1OC)C1=C(C#N)CCC(=O)N1CC2	-3.8	50.0*	-2.4	10.2	6.4	-10.9	5.9	4.8
CCCCNC(=O)c1ccc2c(c1)S(=O)(=O)c1ccccc1C2=O	·	2.7	·	-15.9	-4.9	-1.1	·	·
CCC12CCCN3CCc4c(n(c5ccccc45)C(O)(C(=O)OC)C1)C32 (stereo not drawn)	-0.8	40.9*	-2.2	-6.8	21.8	32.0	17.7	-0.3
CCCc1ccc2oc(C(=O)NCCc3nc(C(=O)OCC)cs3)c(C)c2c1	·	40.8*	·	-14.8	-2.8	-8.6	21.1	11.6
C#CCOCCOCCOCCNc1nc(N2CCN(C(=O)[C@H]([C@@H](C)CC)n3cc([C@@H](N)Cc4ccc(O)cc4)nn3)CC2)nc(N2CCN(C(=O)[C@H](CCCCN)n3cc([C@@H](N)CO)nn3)CC2)n1	-2.6	52.3*	-1.8	14.0	·	6.4	0.1	0.9
NC(=O)Nc1ccc(C(=O)OCC(=O)N(Cc2ccccc2)C2CCS(=O)(=O)C2)cc1 (stereo not drawn)	1.0	-3.5	-1.1	3.9	-1.5	-9.7	·	·
COc1cc(N)c(Cc2nccc3cc(OC)c(OC)cc23)cc1OC	14.1	47.5*	-15.6	-3.8	5.8	17.1	24.7	-0.1
O=C1c2cc(CO)cc(O)c2C(=O)c2c(O[C@@H]3OC(CO)[C@@H](O)[C@@H](O)[C@@H]3O)cccc21 (stereo partly drawn)	7.0	-3.8	1.5	25.7	-13.1	·	·	·
Cc1nc(N2CCN(C(=O)C3CCCCC3)CC2)c2c3c(sc2n1)CCCC3	·	·	·	·	-5.5	·	·	·
Cc1ccc2c(c1)c1cccc3c1n2CCN3CCC(N)=O	28.8	51.3*	-11.2	-6.8	·	-4.7	21.7	11.0
CCCc1c(O)nc(SCC(=O)N2CCCCC2)[nH]c1=O	-1.3	1.2	-2.7	11.7	4.7	18.3	·	·
